Experimental data taken from article PMC2806602 (The Journal of neuroscience : the official journal of the …, 2009).
Numbering of substitutions follows the chain as printed. “Also recorded” adds a separate entry of the source.

Columns and labels:
GluRδ2^Wt = molecular target: T1, GluRδ2^Wt (Rattus norvegicus, UniProt Q63226); assay: Two-electrode voltage-clamp recordings in Xenopus oocytes expressing GluRδ2^Wt; format: cell-based
T1 sequence (Q63226 24-1007): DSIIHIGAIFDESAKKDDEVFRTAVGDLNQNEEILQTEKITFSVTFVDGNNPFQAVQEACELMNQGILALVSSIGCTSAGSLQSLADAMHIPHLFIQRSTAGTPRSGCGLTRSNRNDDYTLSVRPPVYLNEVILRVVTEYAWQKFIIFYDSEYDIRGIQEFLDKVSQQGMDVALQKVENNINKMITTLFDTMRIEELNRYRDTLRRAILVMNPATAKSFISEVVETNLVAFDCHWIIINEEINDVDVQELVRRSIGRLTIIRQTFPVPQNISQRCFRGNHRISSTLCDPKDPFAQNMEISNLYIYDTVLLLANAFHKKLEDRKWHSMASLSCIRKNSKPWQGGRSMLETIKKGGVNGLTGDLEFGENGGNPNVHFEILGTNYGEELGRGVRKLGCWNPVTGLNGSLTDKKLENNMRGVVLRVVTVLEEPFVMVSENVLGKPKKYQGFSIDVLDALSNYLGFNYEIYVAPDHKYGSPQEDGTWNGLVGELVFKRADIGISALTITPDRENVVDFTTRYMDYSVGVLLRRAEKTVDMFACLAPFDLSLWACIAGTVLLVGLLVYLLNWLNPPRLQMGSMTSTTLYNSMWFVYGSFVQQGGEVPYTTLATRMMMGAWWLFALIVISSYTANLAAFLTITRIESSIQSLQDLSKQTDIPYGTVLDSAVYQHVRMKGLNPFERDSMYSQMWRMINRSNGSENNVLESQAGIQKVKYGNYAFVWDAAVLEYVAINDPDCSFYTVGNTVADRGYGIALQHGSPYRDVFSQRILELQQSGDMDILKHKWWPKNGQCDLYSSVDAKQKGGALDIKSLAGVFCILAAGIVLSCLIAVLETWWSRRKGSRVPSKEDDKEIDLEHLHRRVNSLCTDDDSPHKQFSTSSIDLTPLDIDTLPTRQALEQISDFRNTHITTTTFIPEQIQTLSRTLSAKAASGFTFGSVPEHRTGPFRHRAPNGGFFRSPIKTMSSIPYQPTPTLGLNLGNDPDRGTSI
How it was run: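 Oocytes injected with wild-type receptor cRNA the day after excision and collagenase treatment. Two-electrode voltage clamp at −40 mV and 23°C, 24–72 h post-injection. Bath: 90 mM NaCl, 3 mM KCl, 0.5 mM BaCl2, 10 mM HEPES, pH 7.6. Ba2+ was replaced by 0.5 mM Mg2+, Zn2+, Mn2+, Sr2+ or Ca2+, or Ca2+ was raised stepwise. Choline or NMDG chloride kept osmolarity and Cl− constant. Baseline was current without Ca2+.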

GluRδ2^Lc D742A = molecular target: T2, GluRδ2^Lc D742A (Rattus norvegicus, UniProt Q63226, A654T/D742A); assay: Two-electrode voltage-clamp recordings in Xenopus oocytes, GluRδ2^Lc D742A; format: cell-based; details: 3 mM Ca^2+; baseline spontaneously active current; ± SEM
T2 sequence (Q63226 24-1007 A654T/D742A): T1 sequence (Q63226 24-1007) with A631T, D719A
How it was run: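 Oocytes expressing the Lc mutant were kept in 25 μM NASP to prevent cytotoxicity. Two-electrode voltage clamp at −40 mV and 23°C, 24–72 h after cRNA injection. Bath: 90 mM NaCl, 3 mM KCl, 0.5 mM BaCl2, 10 mM HEPES, pH 7.6. Choline or NMDG chloride balanced Cl− and osmolarity. Values are fold increase over the Ca2+-free spontaneously active baseline on applying 3 mM Ca2+, given as mean ± SEM over oocytes.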

[Ca+2] [Ca^2+, calcium]
effect of divalent cation on currents at GluRδ2^Wt (GluRδ2^Wt; 0.5 mM Ba^2+ exchanged with 0.5 mM of the divalent cation): no changes were observed | effect of extracellular Ca^2+ on baseline currents at GluRδ2^Wt (GluRδ2^Wt; increasing concentrations of Ca^2+): insensitive; also recorded: did not induce current | Ca^2+ potentiation (relative to baseline) (GluRδ2^Lc D742A): 3.5 ± 0.11 fold
